From PubChem BioAssay
The list is not random: actives were taken first. Their share in the collection is about 1.9%.
RAD52 inh: RAD52 (human) annealing inhibition. recombinant RAD52 DNA annealing, FRET fluorescence. inhibition, % at 18.7 µM. AID 651710. actives 0.46% (n = 360,000);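 active = every replicate showing at least 50% inhibition; inconclusive = mean inhibition at least 50% but not in every replicate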
PglD DTNB: blocks C. jejuni PglD acetyltransferase activity | purified PglD enzyme, DTNB colorimetric CoA detection | actives 0.098% (n = 360,000) | inhibition, % at 12.5 µM; in the data active = inhibition above about 16%, passing the limit was not always enough; inconclusive = no clear call, values can overlap the other calls
RAD54 inh: blocks human RAD54 Holliday junction branch migration; Q92698; FAM/BHQ fluorescence; inhibition, % at 10.4 µM; actives 0.14% (n = 360,000); AID 602329;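 active = mean normalized replicate activity at least 40 and at least half of replicates scoring 40 or more; inconclusive = only one of the two criteria met; inactive = mean below 40 and under half of replicates reaching 40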;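 also: 0% = median of neutral control wells and 100% = median of positive control wells; inhibitors cause a drop in the FAM fluorescence signal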
Target sequence (Q92698 whole entry, looked up): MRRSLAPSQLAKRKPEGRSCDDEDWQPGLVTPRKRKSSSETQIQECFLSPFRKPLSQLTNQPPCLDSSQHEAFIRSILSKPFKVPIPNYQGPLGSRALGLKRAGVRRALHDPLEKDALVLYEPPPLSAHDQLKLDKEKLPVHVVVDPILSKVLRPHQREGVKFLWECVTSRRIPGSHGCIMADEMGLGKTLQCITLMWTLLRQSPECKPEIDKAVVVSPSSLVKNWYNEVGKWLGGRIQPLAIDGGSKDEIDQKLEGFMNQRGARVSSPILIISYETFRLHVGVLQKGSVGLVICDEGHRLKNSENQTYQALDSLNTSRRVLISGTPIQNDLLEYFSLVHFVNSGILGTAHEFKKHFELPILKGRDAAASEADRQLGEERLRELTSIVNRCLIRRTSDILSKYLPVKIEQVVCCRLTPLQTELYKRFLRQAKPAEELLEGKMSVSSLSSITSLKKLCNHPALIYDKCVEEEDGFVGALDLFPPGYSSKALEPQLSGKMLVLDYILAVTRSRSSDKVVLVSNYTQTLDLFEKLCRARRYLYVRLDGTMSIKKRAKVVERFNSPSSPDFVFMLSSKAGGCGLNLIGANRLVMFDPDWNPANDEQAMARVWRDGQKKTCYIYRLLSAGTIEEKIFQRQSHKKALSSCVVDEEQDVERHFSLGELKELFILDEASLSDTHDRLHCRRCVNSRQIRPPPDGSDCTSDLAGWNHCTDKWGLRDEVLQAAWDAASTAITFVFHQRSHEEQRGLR
Ecoli rRNA inh: inhibits bacterial ribosomal RNA function over humanized ribosomes. AID 720706. GFP signal change (wild-type ribosome), % (concentration not given with the values). E. coli WT GFP vs humanized-ribosome RFP mutants, fluorescence, 24 h; stronger effect = lower value; DMSO median 0, no signal -100. actives 1.6% (n = 350,000);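 active = significant combined selectivity score with lowered wild-type GFP, culture density cut under 30%, mutant RFP and density less affected; inactive = any of these conditions unmet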
Cneo AK release: Cryptococcus neoformans lysis via adenylate kinase release. C. neoformans lysis, adenylate kinase release luminescence, 4 h; normalised: neutral wells 0, clomiphene wells 100. lysis activity, % at 15 µM. actives 0.2% (n = 360,000). AID 651654;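 active = mean lysis activity across replicates of at least 80%, whatever share of replicates individually reach that level; inactive = mean lysis activity below 80%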
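Assay system: log-phase C. neoformans yeast / Quantity: yeast cell density of 5 × 10^6 cells/mL / Medium: fresh YPD growth medium / Compound: single dose / Timing: static 4 h at 37 °C with compound, 1 h detection / Measured by: adenylate kinase release luminescence / Read-out: lysis from increased AK signal / Benchmarks: Clomiphene as positive lysis control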
AID977621: growth inhibition of wild-type GFP E. coli, dose response, H69 mutant RFP, cherry-pick | E. coli wild-type GFP strain growth, fluorescence, 24 h | shares compounds with Ecoli rRNA inh | 1,900 tested, under 10 active | activity change, negative = inhibition at 50 µM;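 active = Wild-type ribosome reporter drop at least double the humanized mutant ribosome reporter drop, growth loss under a set limit; inconclusive = no clear call, values can overlap the other calls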;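 also: wild-type GFP and H69 mutant RFP strains grown together 50/50 in each well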
AID977628: growth of wild-type and h24-humanized E. coli strains – h24 mutant RFP vs wild-type GFP, cherry-pick, dose response. activity change, negative = inhibition at 50 µM. AID 977628. shares compounds with Ecoli rRNA inh. 1,900 tested, under 10 active. E. coli WT GFP strain growth, fluorescence, 24 h;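 active = compound lowering the normal-ribosome reporter at least twice as much as the humanized-ribosome reporter, growth loss under a set limit; inconclusive = no clear call, values can overlap the other calls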;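 also: wild-type GFP and h24 humanized RFP strains co-cultured 1 to 1 per well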
Numbers without * were called inactive; u = inconclusive; x = no result given; ! = not confirmed by another sample.

SMILES | RAD52 inh | PglD DTNB | RAD54 inh | Ecoli rRNA inh | Cneo AK release | AID977621 | AID977628
CC1CCc2nc3ccccc3c(C(=O)OCC(=O)N(C)C3CCS(=O)(=O)C3)c2C1 (stereo not given) | -23 | x | x | -6 | x | x | x
CC(=O)N[C@H]1CC[C@@H](CCNC(=O)C2CCC2)O[C@@H]1CO | -4 | -5 | 9 | 2 | 0 | x | x
CO[C@H]1CN(C)C(=O)c2cc(NS(=O)(=O)c3ccc(C)cc3)ccc2OC[C@@H](C)N(C(=O)NC(C)C)C[C@H]1C | -15 | -1 | -1 | 0 | -2 | x | x
CC(C)[C@H]1C(=O)N[C@H](c2ccc3c(c2)OCO3)CC=CC[C@@H](C)Oc2ccccc2C(=O)N1C (mixture of isomers) | x | x | x | -4 | x | x | x
CCCC(=O)Nc1ccc2c(c1)OC[C@@H](C)N(C(=O)CN(C)C)C[C@H](C)[C@H](OC)CN(C)C2=O | 3 | -3 | 0 | 1 | 0 | x | x
O=C(NC[C@@H]1CC[C@@H]2[C@@H](CN2S(=O)(=O)c2ccccc2[N+](=O)[O-])O1)C1CCCCC1 | 20 | x | x | x | x | x | x
COCC#Cc1ccc2c(c1)O[C@@H](CN(C)S(=O)(=O)c1cccc(F)c1)[C@@H](C)CN([C@H](C)CO)S2(=O)=O | -32 | -38 | -1 | -20*! | 51 | -22 | x
c1ccc(Cc2nc3ccccc3s2)cc1 | -24 | 1 | -14 | -18* | 1 | x | -12
CCN(CC)CCNc1nc(-n2nc(C)cc2C)nc2sc3c(c12)CC(C)(C)OC3 | 7 | x | x | -13 | x | x | x
CSc1cccc(NC(=O)CCc2ccccc2)c1 | -7 | x | x | -29* | x | 0.12 | -5.2
CCc1cc2c(nc1CC)CCCN2Cc1ccc(Br)cc1 | -21 | x | x | -26* | x | -3.3 | x
C[C@H]1CCCCO[C@H](CN(C)C(=O)CCCN(C)C)[C@@H](C)CN([C@@H](C)CO)C(=O)c2cc(NC(=O)Nc3cccc4ccccc34)ccc2O1 | 16 | 1 | 12 | 0 | 7 | u | 11
CC(=O)N(C)C[C@@H]1Oc2c(cccc2N(C)C)C(=O)N(C)C[C@@H]1C | x | x | x | 1 | x | x | x
C=CCn1c(SCc2n[nH]c(=S)n2-c2ccccc2)nnc1-c1ccccc1 | 7 | 4 | -7 | -22* | -2 | x | u
O=C(COC(=O)CCC(=O)c1ccc(F)cc1)NCCc1ccccc1 | -8 | 3 | -9 | -21* | -1 | -11 | x
CCN1CCCC1CNC(=O)c1cc2c(C)nc3ccccc3c2o1 (stereo not given) | x | 7 | 28 | x | 1 | x | x
COc1ccccc1NC(=O)CSc1ncc(CO)n1Cc1ccc(F)cc1 | -11 | -3 | 4 | -20* | 4 | -15 | -14
CN(C)C(=O)c1cccc(-c2ccc(C3[C@H]4CNC[C@@H]3N4S(=O)(=O)c3ccccc3F)cc2)c1 (stereo not given in full) | x | x | x | -22*! | x | -8 | u
CCCNC(=O)c1noc2c1CCc1cc(OC)ccc1-2 | -7 | -4 | -6 | -28* | -9 | u | x
C[C@@H]1CN([C@@H](C)CO)C(=O)c2cc(NC(=O)C3CC3)ccc2O[C@H]1CN(C)C(=O)Nc1ccc(C(F)(F)F)cc1 | 20 | -2 | -5 | -29* | 7 | -18 | -13
Cc1ccccc1CSc1nnc(-c2ccccn2)n1C | -2 | 1 | -19 | -21* | 2 | -7.2 | u
COc1ccc(CN2C(=O)C3C4C=CC(C4)C3C2=O)cc1 (stereo not given) | 5 | x | x | 1 | x | x | x
Fc1cccc(Cc2noc(CN3CCCCC3CCc3ccccn3)n2)c1 (stereo not given) | -10 | 0 | -4 | -25* | 3 | x | -14
COc1ccc(C(=O)c2c(C)oc3ccc(O)cc23)cc1 | 6 | 9 | -1 | -22* | 2 | -17 | x
COc1ccc2c3c([nH]c2c1)[C@H](CO)N(C(=O)C1CCCCC1)CC31CN(C(=O)NC(C)C)C1 | 9 | x | x | -5 | x | x | x
O=C(CN(CCO)c1ccccc1)Nc1cccc(S(=O)(=O)N2CCCC2)c1 | -17 | -13 | -2 | -23* | 0 | x | u
COc1cccc(NC(=O)c2ccc(C(=O)c3ccccc3)o2)c1 | -13 | -2 | 8 | -33* | -3 | -15 | x
O=C(NCc1ccccc1)c1cc(S(=O)(=O)N2CCCCC2)ccc1N1CCOCC1 | -10 | 2 | -3 | -18* | 0 | -8.3 | -4.6
CCC(CC)c1nnc(NC(=O)[C@@H](NC(=O)c2cccc(C)c2)C(C)C)s1 | -9 | x | x | 2 | x | x | x
COCCN(C(=O)c1ccccc1F)c1nnc(-c2ccc(OC)cc2)s1 | -18 | -13 | 0 | -24* | -2 | 1.6 | u
